From ChEMBL document CHEMBL5674881, “The therapeutic properties of resminostat for hepatocellular carcinoma” (2018)
Active and inactive are the calls of the source. The calls are words filed in the database; no cut-off is given here.

How the values were obtained:
Hep 3B2 [1] = experiment: Anti-proliferative activity against human Hep3B cells assessed as increase in IL-10 mRNA level at 80 nM incubated for 24 hrs in presence of SGBS CM by qRT-PCR analysis; assay type: functional, cell-based
Hep 3B2 [2] = experiment: Anti-proliferative activity against human Hep3B cells assessed as increase in BAX mRNA level at 80 nM incubated for 24 hrs by qRT-PCR analysis; assay type: functional, cell-based
Hep 3B2 [3] = experiment: Anti-proliferative activity against human Hep3B cells assessed as increase in expression at 80 nM incubated for 24 hrs by qRT-PCR analysis
Hep 3B2 [4] = experiment: Downregulation of HDAC expression in human Hep3B cells at 80 nM incubated for 24 hrs in presence of 17-AAG by qRT-PCR analysis; assay type: functional, cell-based
Hep 3B2 [5] = experiment: Effect on human Hep3B cells assessed as reduction of HDAC global activity at 80 nM incubated for 24 hrs by FluoroFire HDAC Activity Assay Kit relative to control; assay type: functional; set-up: scale not given: the % may be the effect or the level left
How it was run: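 Hep3B cells treated 24 h with 80 nM drug, alone or with 30% SGBS conditioned medium. Lysates made with lysis reagent (15 min, room temperature, shaking), spun, and supernatant used. Preincubated 20 min at 37°C, then Emerald substrate added for 1 h at 37°C. Fluorescence read at Ex 490/Em 525 nm. HeLa nuclear extract as positive control, HeLa extract with trichostatin A as negative control (n = 3).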

Hep 3B2 [6] = experiment: Anti-proliferative activity against human Hep3B cells assessed as increase in Caspase 7 expression at 80 nM incubated for 24 hrs by qRT-PCR analysis; assay type: functional, cell-based
Hep 3B2 [7] = experiment: Downregulation of BCL2 expression in human Hep3B cells at 80 nM incubated for 24 hrs by qRT-PCR analysis; assay type: functional, cell-based
Hep 3B2 [8] = experiment: Anti-proliferative activity against human Hep3B cells assessed as decrease in leptin mRNA level at 80 nM incubated for 24 hrs in presence of SGBS CM by qRT-PCR analysis; assay type: functional, cell-based
Hep 3B2 [9] = experiment: Anti-proliferative activity against human Hep3B cells assessed as reduced cell proliferation at 80 nM for 24 hrs in presence of DZNep by Fluoro Fire-Blue ProViaTox assay relative to control; assay type: functional; set-up: scale not given: the % may be the effect or the level left
Hep 3B2 [10] = experiment: Downregulation of STAT3 mRNA expression in human Hep3B cells at 80 nM incubated for 24 hrs in presence of 17-AAG by qRT-PCR analysis; assay type: functional, cell-based
How it was run: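 Hep3B cells given 80 nM drug, 17-AAG (50 nM) or both for 24 h. STAT3 and a gene panel (BCL-2, HSP90, ZFP64) measured at RNA level. Triplicates, three independent experiments, mean ± SD.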

Hep 3B2 [11] = experiment: Anti-proliferative activity against human Hep3B cells assessed as no change in BAD expression at 80 nM incubated for 24 hrs by qRT-PCR analysis; assay type: functional, cell-based
Hep 3B2 [12] = experiment: Anti-proliferative activity against human Hep3B cells assessed as decrease in Cyclin D1 expression at 80 nM incubated for 24 hrs in presence of SGBS CM by qRT-PCR analysis; assay type: functional, cell-based
Hep 3B2 [13] = experiment: Anti-proliferative activity against human Hep3B cells assessed as reduction in cell viability at 80 nM for 24 hrs in presence of GSK343 by Fluoro Fire-Blue ProViaTox assay relative to control; assay type: functional
Hep 3B2 [14] = experiment: Anti-proliferative activity against human Hep3B cells assessed as increase in cleaved Caspase 9 level at 80 nM incubated for 24 hrs in presence of SGBS CM by Tetraplex-Assay Kit analysis; assay type: functional, cell-based
How it was run: (§1)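 Hep3B seeded at 20000 cells/well overnight, then treated with 30% differentiated SGBS conditioned medium with or without resminostat 80 nM for 24 h. Tetraplex caspase substrate buffer added during treatment for real-time cleavage read-out: Caspase 3/7 at Ex 535/Em 620 nm, Caspase 8 at Ex 490/Em 525 nm, Caspase 9 at Ex 370/Em 450 nm. Compared with controls or between treatments; n = 3.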

Hep 3B2 [15] = experiment: Anti-proliferative activity against human Hep3B cells assessed as increase in Caspase 8 expression at 80 nM incubated for 24 hrs by qRT-PCR analysis; assay type: functional, cell-based
Hep 3B2 [16] = experiment: Effect on human Hep3B cells assessed as reduction in HDAC1 mRNA level at 80 nM incubated for 24 hrs by qRT-PCR analysis; assay type: functional, cell-based
How it was run: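 RNA levels of HDAC1 and HDAC2 measured in Hep3B cells after 24 h with 80 nM drug, 17-AAG (50 nM) or the combination (n = 3). Cells grown in EMEM with 10% FBS at 37°C, 5% CO2.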

Hep 3B2 [17] = experiment: Downregulation of HSP90 mRNA expression in human Hep3B cells at 80 nM incubated for 24 hrs in presence of 17-AAG by qRT-PCR analysis; assay type: functional, cell-based
Hep 3B2 [18] = experiment: Effect on human Hep3B cells assessed as reduction in HDAC1 mRNA level at 80 nM incubated for 24 hrs in presence of SGBS CM by qRT-PCR analysis; assay type: functional, cell-based
How it was run: (§2)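 Hep3B cells exposed to 30% conditioned medium from differentiated SGBS adipocytes, with or without 80 nM drug. HDAC1, 2 and 3 RNA given as fold change versus untreated cells or between treatments.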

Hep 3B2 [19] = experiment: Upregulation of BAX expression in human Hep3B cells at 80 nM incubated for 24 hrs by qRT-PCR analysis; assay type: functional, cell-based
How it was run: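 RNA levels of BCL-2, BIM, BAX and BAD measured in Hep3B cells after 24 h with 80 nM drug. Triplicates, three independent experiments, t-test.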

Hep 3B2 [20] = experiment: Anti-proliferative activity against human Hep3B cells assessed as decrease in VEGF mRNA level at 80 nM incubated for 24 hrs in presence of SGBS CM by qRT-PCR analysis; assay type: functional, cell-based
Hep 3B2 [21] = experiment: Downregulation of EZH2 expression in human Hep3B cells at 80 nM incubated for 24 hrs in presence of GSK343 by qRT-PCR analysis; assay type: functional, cell-based
Hep 3B2 [22] = experiment: Effect on human Hep3B cells assessed as reduction in HDAC3 mRNA level at 80 nM incubated for 24 hrs in presence of SGBS CM by qRT-PCR analysis; assay type: functional, cell-based; how it was run: as §2
Hep 3B2 [23] = experiment: Anti-proliferative activity against human Hep3B cells assessed as increase in cleaved Caspase 8 level at 80 nM incubated for 24 hrs in presence of SGBS CM by Tetraplex-Assay Kit analysis; assay type: functional, cell-based; how it was run: as §1
Hep 3B2 [24] = experiment: Anti-proliferative activity against human Hep3B cells assessed as increase in Caspase 3 expression at 80 nM incubated for 24 hrs by qRT-PCR analysis; assay type: functional, cell-based
Hep 3B2 [25] = experiment: Anti-proliferative activity against human Hep3B cells assessed as reduction in cell viability at 80 nM incubated for 24 hrs in presence of cisplatin by Fluoro Fire-Blue ProViaTox assay relative to control; assay type: functional, cell-based
Hep 3B2 [26] = experiment: Downregulation of STAT3 expression in human Hep3B cells at 80 nM incubated for 24 hrs in presence of GSK343 by qRT-PCR analysis; assay type: functional, cell-based
How it was run: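 RNA from Hep3B cells treated 24 h with GSK343 (7 nM) alone or with 80 nM drug; EZH2 and STAT3 levels compared between the two treatments. Cells grown in EMEM with 10% FBS, 2 mM L-glutamine, 37°C, 5% CO2.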

CN(C)Cc1ccc(S(=O)(=O)n2ccc(/C=C/C(=O)NO)c2)cc1 [RESMINOSTAT]
Activity (Hep 3B2 [1]): Active
Activity (Hep 3B2 [2]): Active
Activity (Hep 3B2 [3]): Active
Activity (Hep 3B2 [4]): Active
Activity (Hep 3B2 [5]): 62.33%
Activity (Hep 3B2 [6]): Active
Activity (Hep 3B2 [7]): Active
Activity (Hep 3B2 [8]): Active
Activity (Hep 3B2 [9]): 11.76%
Activity (Hep 3B2 [10]): Active
Activity (Hep 3B2 [11]): Active
Activity (Hep 3B2 [12]): Active
Activity (Hep 3B2 [13]): 21.61%
Activity (Hep 3B2 [14]): Active
Activity (Hep 3B2 [15]): Active
Activity (Hep 3B2 [16]): Active
Activity (Hep 3B2 [17]): Active
Activity (Hep 3B2 [18]): Active
Activity (Hep 3B2 [19]): Active
Activity (Hep 3B2 [20]): Active
Activity (Hep 3B2 [21]): Active
Activity (Hep 3B2 [22]): Active
Activity (Hep 3B2 [23]): Active
Activity (Hep 3B2 [24]): Active
Activity (Hep 3B2 [25]): Active
Activity (Hep 3B2 [26]): Active
